By IC50 is commonly meant the concentration that inhibits the measured activity by half. A low value points to greater potency.

This is an account of results in ChEMBL document CHEMBL2157868, “Design, synthesis, and preliminary biological evaluation of 6-O-glucose-azomycin adducts for diagnosis and therapy of hypoxic tumors” (J Med Chem, 2012).

For assay [1], the system named is HeLa. Nature of the assay: Cytotoxicity against human HeLa cells assessed as survival fraction under hypoxic condition to hypoxic condition plus sensitizer at 0.5 mM after 30 mins by clonogenic assay relative to control.
A short description of assay [2]: Cytotoxicity against mouse KBALB cells after 3 days by MTT assay. It is filed as functional, cell-based. Particulars: 72 h. Put shortly:
(§1)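 MTT assay. Exponentially growing cells were seeded at 8 × 10² cells/well and held 24 h at 37 °C in 5% CO₂. Compound from a 2 mM stock in 95% ethanol was added, with a maximum final concentration of 1 mM. Exposure lasted 3 days at 37 °C. MTT was added for 4 h, formazan dissolved in DMSO, and absorbance read at 540 nm. IC50s were estimated from survival plots.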
A general note: Formazan colour is commonly taken as a measure of viable cells.

Assay [3] deals with HeLa. Nature of the assay: Cytotoxicity against human HeLa cells after 3 days by MTT assay. It is filed as functional, cell-based. Particulars: 72 h. Put shortly: as §1
Assay [4] concerns EMT6. Nature of the assay: Cytotoxicity against mouse EMT6 cells after 3 days by MTT assay. The class given is functional, cell-based. Conditions: EMT6, 72 h. Put shortly:
as §1

Assay [5] concerns EMT6. In words: Cytotoxicity against mouse EMT6 cells assessed as survival fraction ratio under hypoxic condition at 0.5 mM incubated for 30 mins followed by compound wash out measured after 10 to 14 days by clonogenic assay relative to control. It is filed as functional. Put shortly:
(§2)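 Clonogenic radiosensitization. Cells (300000 per dish, DMEM/F12) were grown 24 h at 37 °C, 5% CO₂, then exposed to compound for 30 min. Hypoxic dishes were degassed by six vacuum/N₂ cycles, and all dishes were shaken 30 min at room temperature. Dishes were ⁶⁰Co γ-irradiated (0–20 Gy) under N₂ or air, then trypsinized and replated. Colonies were grown 10−14 days, stained, and counted, in triplicate. Surviving fractions at 18 Gy were taken from survival plots.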

Assay [6] in a line: Ratio of IAZA IC50 to compound IC50 for human MOO6X cells. It is filed as functional.
Assay [7] in a line: Cytotoxicity against human MOO6X cells after 3 days by MTT assay. It is filed as functional, cell-based. Conditions: 72 h. The essentials: as §1
The nature of assay [8]: Cytotoxicity against mouse KBALB-STK cells after 3 days by MTT assay. Particulars: 72 h. The class given is functional, cell-based. Put shortly:
as §1

Assay [9] is described as follows: Cytotoxicity against human MOO6X cells assessed as survival fraction ratio under hypoxic condition at 0.5 mM incubated for 30 mins followed by compound wash out measured after 10 to 14 days by clonogenic assay relative to control. The class given is functional. The essentials: as §2
Assay [10] concerns the target T1, Solute carrier family 2, facilitated glucose transporter member 2 (Homo sapiens) (UniProt P11168).
T1 sequence (whole entry): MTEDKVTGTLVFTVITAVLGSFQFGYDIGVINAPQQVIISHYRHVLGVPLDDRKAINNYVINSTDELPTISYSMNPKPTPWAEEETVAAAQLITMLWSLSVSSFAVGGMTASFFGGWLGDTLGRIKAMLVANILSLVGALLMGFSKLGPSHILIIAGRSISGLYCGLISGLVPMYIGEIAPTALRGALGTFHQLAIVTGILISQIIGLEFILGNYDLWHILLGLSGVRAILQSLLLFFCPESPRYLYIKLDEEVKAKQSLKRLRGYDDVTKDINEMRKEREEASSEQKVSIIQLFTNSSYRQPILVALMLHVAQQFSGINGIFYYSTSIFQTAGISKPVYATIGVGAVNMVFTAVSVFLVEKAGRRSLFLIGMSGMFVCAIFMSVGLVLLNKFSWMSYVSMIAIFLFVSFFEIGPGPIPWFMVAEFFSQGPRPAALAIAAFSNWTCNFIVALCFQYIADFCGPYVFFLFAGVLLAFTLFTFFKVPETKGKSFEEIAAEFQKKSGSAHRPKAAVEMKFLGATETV
Nature of the assay: Binding affinity to recombinant GLUT2 expressed in Xenopus oocytes assessed as inhibition of [14C]glucose uptake after 20 mins by liquid scintillation counting. The class given is cell-based. Conditions: Oocyte. Put shortly: (§3)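 Xenopus oocytes expressing the GLUT were incubated in groups of 10−12 in Na⁺ transport medium (Hepes, pH 7.5) with [¹⁴C]glucose (1 μCi/mL) and inhibitor for 20 min at 20 °C. Oocytes were washed six times in ice-cold medium, dissolved in 1% SDS, and counted by liquid scintillation. Uptake inhibition was plotted against inhibitor concentration; for GLUT-2, EC50 came from four-parameter logistic fitting.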

Assay [11] concerns the target T2, Solute carrier family 2, facilitated glucose transporter member 1 (Homo sapiens) (UniProt P11166).
T2 sequence (whole entry): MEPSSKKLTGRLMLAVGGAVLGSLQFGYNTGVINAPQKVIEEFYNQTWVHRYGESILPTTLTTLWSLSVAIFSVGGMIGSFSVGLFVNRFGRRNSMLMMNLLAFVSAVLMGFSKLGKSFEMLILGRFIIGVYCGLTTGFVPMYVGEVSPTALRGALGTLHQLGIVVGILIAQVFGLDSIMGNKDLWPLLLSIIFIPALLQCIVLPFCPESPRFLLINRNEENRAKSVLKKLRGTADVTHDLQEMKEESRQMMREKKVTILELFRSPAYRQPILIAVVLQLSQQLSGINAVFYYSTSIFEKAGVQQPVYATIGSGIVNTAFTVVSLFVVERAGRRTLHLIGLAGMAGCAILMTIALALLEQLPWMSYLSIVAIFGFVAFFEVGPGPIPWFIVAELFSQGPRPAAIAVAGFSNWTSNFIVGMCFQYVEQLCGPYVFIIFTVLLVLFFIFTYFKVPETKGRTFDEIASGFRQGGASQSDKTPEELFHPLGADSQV
In words: Binding affinity to recombinant GLUT1 expressed in Xenopus oocytes assessed as inhibition of [14C]glucose uptake after 20 mins by liquid scintillation counting. Particulars: Oocyte. The class given is cell-based. Put shortly:
as §3

Assay [12] relates to EMT6. In words: Cytotoxicity against mouse EMT6 cells assessed as survival fraction ratio under hypoxic condition at 0.1 to 1 mM after 6 hrs relative to control. It is filed as functional.

Active and inactive are the calls of the source. No cut-off for these calls is given here.

In the case of `O=[N+]([O-])c1nccn1CC(O)COC[C@H]1OC(O)[C@H](O)[C@@H](O)[C@@H]1O` (mixture of isomers), the Ratio was 1.2 in the assay with HeLa [1], 1 with EMT6 [5] and 1 in [9]. Further, the IC50 in assay [2] was 500 µM; in the assay on HeLa [3], 500 µM; in the assay with EMT6 [4] it was 600 µM; in assay [7] it was 50 µM; in [8] it was 500 µM. In addition, the “Ratio IC50” value in assay [6] turned out to be 10.

In the case of `O=[N+]([O-])c1nccn1CC([18F])COC[C@H]1OC(O)[C@H](O)[C@@H](O)[C@@H]1O` (mixture of isomers), the Ratio came to 1.3 in the assay with HeLa [1], 1.2 in the assay with EMT6 [5] and 1.3 in assay [9]. The IC50 (in [2]; in the assay on HeLa [3]; in the assay on EMT6 [4]; in [7]; in assay [8]) was > 1000 µM throughout.

Consider `O=[N+]([O-])c1nccn1/C=C/COC[C@H]1OC(O)[C@H](O)[C@@H](O)[C@@H]1O` (mixture of isomers), for which the results for the Ratio (with HeLa [1]; in the assay with EMT6 [5]; in assay [9]) were 1.7, 1.4 and 1.3, respectively. Further, the ED50 in [10] amounted to 500 µM. For the same compound, the IC50 with EMT6 [4] was > 1000 µM. In addition, the inhibition entry in assay [11] was “Active”.

`O=[N+]([O-])c1nccn1[C@H]1O[C@H](C[123I])[C@@H](O)[C@@H]1O` [IODOAZOMYCIN ARABINOSIDE]: the IC50 in [2] was 500 µM; in the assay on HeLa [3] it was > 1000 µM; in the assay with EMT6 [4], > 1000 µM; in assay [7] it was > 1000 µM; in assay [8], 500 µM. Further, in the assay with EMT6 [12], the Ratio came out at 1.5.
